Data as given in ChEMBL document CHEMBL4196194, “De Novo Design of α-Helical Lipopeptides Targeting Viral Fusion Proteins: A Promising Strategy for Relatively Broad-Spectrum Antiviral Drug Discovery” (J Med Chem, 2018).
Active and inactive are the calls of the source. The calls are words filed in the database; no cut-off is given here. Where a SMILES comes first, the peptide text is derived from it. [ ]: non-standard residue; d: D form. The star is where a group is joined. Palmitoyl = CCCCCCCCCCCCCCCC(=O)*; X1 = O=[N+]([O-])c1ccc(*)c2onnc12; βAla = NCCC(=O)O

What was measured:
[1] = Drug distribution in acidic vesicles intracellular compartments of MDCK cells incubated for 1 hrs by LysoTracker Red DND-99 staining based confocal microscopy; type: ADME, cell-based, Canis lupus familiaris; settings: dog
Method in brief: (§1)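 MDCK cells were pre-stained with 100 nM LysoTracker Red for 1.5 h and washed. They were then given 5 μM NBD-labelled lipopeptide in phenol-red-free DF-12 at 37 °C, 5% CO2. Confocal imaging with a 20× objective was done at 10 min, 30 min, 1 h, 2 h and 4 h. Peptide was read in the FITC channel and acidic compartments in the red channel, with colocalization assessed on merged images.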

[2] = Drug distribution in cell membrane of MDCK cells incubated for 0.5 hrs by confocal microscopy; type: ADME, cell-based, Canis lupus familiaris; settings: dog; method in brief: as §1
[3] = test system: Influenza A virus; test: Antiviral activity against influenza A virus Hong Kong/8/1968(H3N2) infected in HEK293T cells assessed as inhibition of viral replicon activity incubated for 30 hrs by dual-Glo luciferase assay; type: functional, organism-based
Method in brief: (§2)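 HEK293T cells (2.5 × 10^4/well) transfected with plasmids for NP, PB1, PB2, PA plus p0LN-S-Luc firefly and pRL-SV40 Renilla reporters; serially diluted compound added 6 h post-transfection, luciferase read after 30 h by Dual-Glo. Activity = firefly/Renilla ratio; % inhibition normalized to positive and negative controls, curve-fitted; three independent measurements.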

[4] = test system: Influenza A virus; test: Antiviral activity against Influenza A virus (A/Puerto Rico/8/1934(H1N1)) infected in HEK293T cells assessed as inhibition of viral replicon activity incubated for 30 hrs by dual-Glo luciferase assay; type: functional, organism-based; method in brief: as §2
[5] = Drug distribution in acidic vesicles intracellular compartments of MDCK cells incubated for 4 hrs by LysoTracker Red DND-99 staining based confocal microscopy; type: ADME, cell-based, Canis lupus familiaris; settings: dog; method in brief: as §1

Question: What does the source list for `CCCCCCCCCCCCCCCC(=O)NCCCC[C@H](NC(=O)CCNC(=O)[C@H](CCCCN)NC(=O)[C@H](CCCCN)NC(=O)[C@H](CCC(N)=O)NC(=O)[C@@H](NC(=O)[C@H](CCC(=O)O)NC(=O)[C@H](CCC(=O)O)NC(=O)[C@@H](NC(=O)[C@H](CCCCN)NC(=O)[C@H](CCCCN)NC(=O)[C@H](CCC(N)=O)NC(=O)[C@@H](NC(=O)[C@H](CCC(=O)O)NC(=O)[C@H](CCC(=O)O)NC(=O)[C@@H](NC(=O)[C@H](CCCCN)NC(=O)[C@H](CCCCN)NC(=O)[C@H](CCC(N)=O)NC(=O)[C@@H](NC(=O)[C@H](CCC(=O)O)NC(=O)[C@H](CCC(=O)O)NC(=O)[C@@H](NC(=O)[C@H](CCCCN)NC(=O)[C@H](CCCCN)NC(=O)[C@H](CCC(N)=O)NC(=O)[C@@H](NC(=O)[C@H](CCC(=O)O)NC(=O)[C@H](CCC(=O)O)NC(=O)[C@@H](NC(=O)[C@H](CCCCN)NC(=O)[C@H](CCCCN)NC(=O)[C@H](CCC(N)=O)NC(=O)[C@@H](NC(=O)[C@H](CCC(=O)O)NC(=O)[C@H](CCC(=O)O)NC(=O)[C@@H](NC(=O)CCNc1ccc([N+](=O)[O-])c2nnoc12)[C@@H](C)CC)[C@@H](C)CC)[C@@H](C)CC)[C@@H](C)CC)[C@@H](C)CC)[C@@H](C)CC)[C@@H](C)CC)[C@@H](C)CC)[C@@H](C)CC)[C@@H](C)CC)C(N)=O` ({X1-βAla}-IEEIQKKIEEIQKKIEEIQKKIEEIQKKIEEIQKK[βAla]K(Palmitoyl)-NH2)?
Answer: Drug uptake [1]: Active; Drug uptake [2]: Active; inhibition [3]: Active; inhibition [4]: Active; Drug uptake [5]: Active
